Measured values from ChEMBL document CHEMBL1806414, “Synthesis and anticonvulsant activity of 7-phenyl-6,7-dihydro-[1,2,4]triazolo[1,5-a]pyrimidin-5(4H)-ones and their derivatives” (Eur J Med Chem, 2011).
Activity calls are given as the source filed them. No cut-off for these calls is given here.

Experiments:
[1] = test system: Mus musculus; assay: Neurotoxicity in Kunming mouse at 100 mg/kg, ip after 4 hrs; type: toxicity, organism-based; design: dose 100 mg/kg, route intraperitoneal; conditions: in vivo
Procedure, shortened: (§1)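 Rotarod neurotoxicity in KunMing mice (18–22 g) trained on a 3.2 cm diameter rod at 10 rpm. Compounds in DMSO were given i.p. at 30, 100 and 300 mg/kg, three mice per dose, and tested at 0.5 h and 4 h after dosing.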

[2] = test system: Mus musculus; assay: Anticonvulsant activity against maximal electric shock-induced seizures in ip dosed Kunming mouse assessed as median effective dose; type: functional
Procedure, shortened: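 Phase-II MES test in KunMing mice (18–22 g), DMSO vehicle, corneal electrode stimulus 0.2 s. Groups of 10 mice got a range of i.p. doses until at least three points fell within 10–90% seizure protection, giving the median effective dose. Endpoint is abolition of tonic hind-leg extension.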

[3] = Neurotoxicity in ip dosed Kunming mouse by rotarod test; type: toxicity, organism-based; conditions: in vivo
Procedure, shortened: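 Phase-II rotarod test in KunMing mice trained on a 3.2 cm rod at 10 rpm, DMSO vehicle. Groups of 10 mice got graded i.p. doses until at least three points fell within 10–90% minimal neurotoxicity, giving the median toxic dose.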

[4] = test system: Mus musculus; assay: Anticonvulsant activity in Kunming mouse assessed as protection against maximal electric shock-induced seizures at 30 mg/kg, ip measured after 4 hrs; type: functional, organism-based; design: dose 30 mg/kg
Procedure, shortened: (§2)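 KunMing mice (18–22 g), compounds dissolved in DMSO, given i.p. at 30, 100 and 300 mg/kg, three mice per dose. Current applied through corneal electrodes for 0.2 s at 0.5 h and 4 h after dosing. Protection is abolition of tonic hind-leg extension, scored as protected/tested.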

[5] = species: Mus musculus; assay: Protective index, ratio of TD50 for neurotoxicity in Kunming mouse to ED50 for inhibition of MES-induced seizures in Kunming mouse; type: functional
[6] = test system: Mus musculus; assay: Anticonvulsant activity in Kunming mouse assessed as protection against maximal electric shock-induced seizures at 300 mg/kg, ip measured after 0.5 hrs; type: functional, organism-based; design: dose 300 mg/kg; procedure, shortened: as §2
[7] = test system: Mus musculus; assay: Anticonvulsant activity in Kunming mouse assessed as protection against maximal electric shock-induced seizures at 100 mg/kg, ip measured after 0.5 hrs; type: functional, organism-based; design: dose 100 mg/kg; procedure, shortened: as §2
[8] = test system: Mus musculus; assay: Neurotoxicity in Kunming mouse at 300 mg/kg, ip after 0.5 hrs; type: toxicity, organism-based; design: dose 300 mg/kg, route intraperitoneal; conditions: in vivo; procedure, shortened: as §1
[9] = test system: Mus musculus; assay: Neurotoxicity in Kunming mouse at 300 mg/kg, ip after 4 hrs; type: toxicity, organism-based; design: dose 300 mg/kg, route intraperitoneal; conditions: in vivo; procedure, shortened: as §1
[10] = test system: Mus musculus; assay: Anticonvulsant activity in Kunming mouse assessed as protection against maximal electric shock-induced seizures at 300 mg/kg, ip measured after 4 hrs; type: functional, organism-based; design: dose 300 mg/kg; procedure, shortened: as §2
[11] = test system: Mus musculus; assay: Anticonvulsant activity in Kunming mouse assessed as protection against maximal electric shock-induced seizures at 100 mg/kg, ip measured after 4 hrs; type: functional, organism-based; design: dose 100 mg/kg; procedure, shortened: as §2
[12] = test system: Mus musculus; assay: Anticonvulsant activity in Kunming mouse assessed as protection against maximal electric shock-induced seizures at 30 mg/kg, ip measured after 0.5 hrs; type: functional, organism-based; design: dose 30 mg/kg; procedure, shortened: as §2
[13] = test system: Mus musculus; assay: Neurotoxicity in Kunming mouse at 100 mg/kg, ip after 0.5 hrs; type: toxicity, organism-based; design: dose 100 mg/kg, route intraperitoneal; conditions: in vivo; procedure, shortened: as §1

O=C1CC(c2ccccc2F)n2nccc2N1 (stereo not given)
Activity [1]: Non-toxic | ED50 [2]: 47.3 mg/kg | TD50 [3]: 118 mg/kg | Activity [4]: inactive | Ratio TD50/ED50 [5]: 2.5 | Activity [6]: Active | Activity [7]: Active | Activity [8]: Toxic | Activity [9]: Non-toxic | Activity [10]: inactive | Activity [11]: inactive

O=C1CC(c2ccccc2)n2ncnc2N1 (stereo not given)
Activity [1]: Non-toxic | ED50 [2]: 51.9 mg/kg | TD50 [3]: 548 mg/kg | Activity [4]: inactive | Activity [12]: inactive | Ratio TD50/ED50 [5]: 10.5 | Activity [6]: Active | Activity [13]: Non-toxic | Activity [7]: Active | Activity [9]: Non-toxic | Activity [10]: inactive | Activity [11]: inactive

O=C1CC(c2cccc(Br)c2)n2ncnc2N1 (stereo not given)
Activity [1]: Non-toxic | ED50 [2]: 84.9 mg/kg | TD50 [3]: 592 mg/kg | Activity [4]: inactive | Activity [12]: inactive | Ratio TD50/ED50 [5]: 7 | Activity [6]: Active | Activity [13]: Non-toxic | Activity [7]: Active | Activity [8]: Non-toxic | Activity [9]: Non-toxic | Activity [10]: inactive | Activity [11]: inactive

O=C1CC(c2cccc(Cl)c2)n2ncnc2N1 (stereo not given)
Activity [1]: Non-toxic | ED50 [2]: 47.3 mg/kg | TD50 [3]: 528 mg/kg | Activity [4]: inactive | Activity [12]: inactive | Ratio TD50/ED50 [5]: 11.2 | Activity [6]: Active | Activity [13]: Non-toxic | Activity [7]: Active | Activity [9]: Non-toxic | Activity [10]: inactive | Activity [11]: inactive

O=C1CC(c2ccccc2)n2ccnc2N1 (stereo not given)
Activity [1]: Non-toxic | ED50 [2]: 68.2 mg/kg | TD50 [3]: 458 mg/kg | Activity [4]: inactive | Activity [12]: inactive | Ratio TD50/ED50 [5]: 6.7 | Activity [6]: Active | Activity [13]: Non-toxic | Activity [7]: Active | Activity [8]: Non-toxic | Activity [9]: Non-toxic | Activity [10]: inactive | Activity [11]: inactive

O=C1CC(c2ccccc2Cl)n2ncnc2N1 (stereo not given)
Activity [1]: Non-toxic | ED50 [2]: 25.5 mg/kg | TD50 [3]: 465 mg/kg | Activity [4]: inactive | Activity [12]: Active | Ratio TD50/ED50 [5]: 18.2 | Activity [6]: Active | Activity [13]: Non-toxic | Activity [7]: Active | Activity [9]: Non-toxic | Activity [10]: inactive | Activity [11]: inactive

O=C1CC(c2ccccc2F)n2ccnc2N1 (stereo not given)
Activity [1]: Non-toxic | ED50 [2]: 88 mg/kg | TD50 [3]: 387 mg/kg | Activity [4]: inactive | Activity [12]: inactive | Ratio TD50/ED50 [5]: 4.4 | Activity [6]: Active | Activity [13]: Non-toxic | Activity [7]: Active | Activity [9]: Non-toxic | Activity [10]: inactive | Activity [11]: inactive
